# Measured values published in ChEMBL document CHEMBL4041550, “Structure-Activity Relationship Study of QL47: A Broad-Spectrum Antiviral Agent” (ACS Med Chem Lett, 2017).
# Tests used:
# [1] = Cmax in Swiss albino mouse at 10 mg/kg, ip by LC/MS/MS method; format: ADME, organism-based; design: dose 10 mg/kg, route intraperitoneal; conditions: in vivo
# Outline: (§1)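 Mouse pharmacokinetics after intravenous, oral or intraperitoneal dosing; plasma parameters derived were T1/2, Tmax, Cmax, AUClast, AUCinf, clearance, Vss and oral bioavailability F.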
# [2] = Tmax in Swiss albino mouse at 10 mg/kg, po by LC/MS/MS method; format: ADME, organism-based; conditions: in vivo; outline: as §1
# [3] = Tmax in Swiss albino mouse at 50 mg/kg, ip by LC/MS/MS method; format: ADME, organism-based; conditions: in vivo; outline: as §1
# [4] = AUClast in Swiss albino mouse at 10 mg/kg, ip by LC/MS/MS method; format: ADME, organism-based; design: dose 10 mg/kg, route intraperitoneal, time 0 - last; conditions: in vivo
# [5] = Cytotoxicity against human HuH7 cells measured after 24 hrs by CellTiter-Glo luminescent cell viability assay; format: cell-based, Huh-7
# Outline: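 DENV2-infected Huh7 cells treated across a concentration range; cell viability read 24 h later. CC50 (50% cytotoxicity) derived by non-linear regression; mean ± SD of experimental duplicates, n ≥ 2 repeats.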
# [6] = Selectivity index, ratio of CC50 for cytotoxicity against human HuH7 to IC90 for antiviral activity against Dengue virus serotype 2 strain New Guinea C infected in HuH7 cells
# Outline: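 Huh7 cells infected with DENV2, then treated across a concentration range. At 24 h, cell viability was measured, and secreted infectious virus was titrated by focus-forming assay. CC50 (50% cytotoxicity) and IC90 (1-log10 reduction in infectious progeny) were fitted by non-linear regression. Experimental duplicates, n ≥ 2 repeats.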
# [7] = Oral bioavailability in Swiss albino mouse at 10 mg/kg by LC/MS/MS method; format: ADME, organism-based; conditions: in vivo; outline: as §1
# dengue virus type 2 [8] = assay: Antiviral activity against Dengue virus serotype 2 strain New Guinea C infected in HuH7 cells assessed as reduction in log-fold change by measuring focus forming unit at 10 uM measured at 24 hrs post infection by focus forming assay relative to control; format: functional, Thailand/NGS-C/1944
# Outline: (§2)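 DENV2-infected Huh7 cells treated with compound at 2 or 10 μM. Infectious virus secreted into culture supernatants at 24 h post-infection/treatment was titred by focus-forming assay. Result expressed as log-fold change relative to DMSO treatment.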
# [9] = AUClast in Swiss albino mouse at 50 mg/kg, ip by LC/MS/MS method; format: ADME, organism-based; design: dose 50 mg/kg, route intraperitoneal, time 0 - last; conditions: in vivo
# [10] = AUClast in Swiss albino mouse at 2 mg/kg, iv by LC/MS/MS method; format: ADME, organism-based; design: dose 2 mg/kg, route intravenous, time 0 - last; conditions: in vivo
# [11] = target: Serine/threonine-protein kinase pim-2 (Homo sapiens, UniProt Q9P1W9); assay: Inhibition of recombinant full length GST-tagged human PIM2 expressed in baculovirus expression system by Z'-Lyte assay
# Outline: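 IC50 against PIM1, PIM2, BTK and BMX determined with Z′-Lyte kinase activity assays.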
# [12] = Tmax in Swiss albino mouse at 10 mg/kg, ip by LC/MS/MS method; format: ADME, organism-based; conditions: in vivo; outline: as §1
# dengue virus type 2 [13] = assay: Antiviral activity against Dengue virus serotype 2 strain New Guinea C infected in HuH7 cells assessed as reduction in log-fold change by measuring focus forming unit at 2 uM measured at 24 hrs post infection by focus forming assay relative to control; format: functional, Thailand/NGS-C/1944; outline: as §2
# [14] = AUC (infinity) in Swiss albino mouse at 10 mg/kg, ip by LC/MS/MS method; format: ADME, organism-based; design: dose 10 mg/kg, route intraperitoneal, time infinity; conditions: in vivo
# dengue virus type 2 [15] = assay: Antiviral activity against Dengue virus serotype 2 strain New Guinea C infected in HuH7 cells measured at 24 hrs post infection by focus forming assay; format: functional; conditions: Thailand/NGS-C/1944, Huh-7, 24 h
# Outline: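 Huh7 cells infected with DENV2, then treated with a range of compound concentrations. Viral yield measured 24 h later by titration of infectious particles in supernatants; in parallel, cell viability measured. IC90 (1-log10 reduction in infectious progeny) and CC50 derived by non-linear regression. Mean ± SD of experimental duplicates, n ≥ 2 repeats.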
# Sequence of Serine/threonine-protein kinase pim-2 (Q9P1W9 whole entry): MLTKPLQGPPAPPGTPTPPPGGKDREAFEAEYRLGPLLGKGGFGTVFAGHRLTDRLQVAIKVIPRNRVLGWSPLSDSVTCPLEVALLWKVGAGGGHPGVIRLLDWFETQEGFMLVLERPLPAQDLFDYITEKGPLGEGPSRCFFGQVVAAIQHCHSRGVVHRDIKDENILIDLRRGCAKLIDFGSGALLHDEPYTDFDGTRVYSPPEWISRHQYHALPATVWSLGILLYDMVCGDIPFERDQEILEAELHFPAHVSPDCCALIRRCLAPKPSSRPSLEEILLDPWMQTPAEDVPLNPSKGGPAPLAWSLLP
smiles,measurement,setting,value
Cc1ccc(-n2c(=O)ccc3ccc4ccc(-c5cnn(C)c5)cc4c32)cc1NC(=O)/C=C/CN(C)C,Cmax,[1],787 ng/mL
same,Tmax,[2],60 min
same,Tmax,[3],4.8 min
same,AUC(0-t),[4],1110 ng·h/mL
same,CC50 at 24 h,[5],12 to 20 µM
same,Selectivity Index,[6],35
same,bioavailability,[7],12%
same,Activity,dengue virus type 2 [8],4 log10FFU/ml
same,AUC(0-t),[9],8220 ng·h/mL
same,AUC(0-t),[10],161 ng·h/mL
same,IC50,[11],> 10 µM
same,Tmax,[12],15 min
same,Activity,dengue virus type 2 [13],4 log10FFU/ml
same,AUC(0-inf),[14],1210 ng·h/mL
same,IC90,dengue virus type 2 [15],0.555 µM
